Rows were chosen to be rich in hits. Some 1.3% of all compounds tested hit in one or more screens of this group.
Fam108B inh = mouse Fam108B serine hydrolase inhibitors, primary screen, counter-screen for RBBP9 inhibitor project, biochemical, fluorescence polarization; recombinant Fam108B, FP-Rh probe fluorescence polarization; inhibition, % at 9.51 µM; 300,000 tested, 0.33% active; AID 1947, 2009;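 active means inhibition above the screen mean inhibition plus 3 SD, computed separately per campaign, cut at about 18% in these data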;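 further: inhibitors lower polarization as less probe binds the enzyme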
LYPLA2 counter = LYPLA2 inhibitors, primary screen, counter-screen for PME1 inhibitor project, biochemical, fluorescence polarization, FP-Rh probe ABPP; AID 2177, 2009; inhibition, % at 5.9 µM; recombinant LYPLA2; 320,000 tested, 0.38% active;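 active means inhibition above the screen-wide mean plus 3 SD, limit set per campaign, cut at about 26% in these data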;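 further: 0% = LYPLA2 with DMSO and 100% = wells lacking LYPLA2 enzyme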
RBBP9 inh = human RBBP9 inhibitors, primary screen, biochemical, fluorescence polarization, FP-Rh probe, HTS. Serine hydrolase RBBP9 (Homo sapiens), O75884. recombinant RBBP9. inhibition, % at 7.94 µM. 220,000 tested, 0.2% active;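 active means inhibition above the campaign mean of all tested compounds plus 3 SD, cut at about 14% in these data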;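 further: plate controls were DMSO wells with RBBP9 for no effect and wells lacking RBBP9 protein for full effect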
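Test system – recombinant human RBBP9 · Input – RBBP9 2.5 µM in dispensing solution, pre-mixing · Medium – Tris buffer pH 8.0, NaCl, Pluronic · Schedule – preincubation 30 min plus labeling 45 min at 25 °C · Measured by – fluorescence polarization · Measure – % inhibition · Controls – DMSO and no-protein wells · Replicates – one well per compound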
PAD4 FP inh = human PAD4 inhibitors, primary screen, biochemical, fluorescence polarization, 1536-well format; Protein-arginine deiminase type-4 (Homo sapiens), Q9UM07; recombinant PAD4, RCA probe fluorescence polarization; inhibition, % at 6.36 µM; 330,000 tested, 0.41% active; AID 485272, 2010;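 active means percent inhibition above a cutoff equal to the mean of all tested compounds plus 3 SD, cut at about 15% in these data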;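 further: 0% = PAD4 with RCA probe and DMSO and 100% = probe without PAD4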
LYPLA1 counter = LYPLA1 inhibitors, primary screen, counter-screen for PME1 inhibitor project, biochemical, fluorescence polarization, FP-Rh probe ABPP; Acyl-protein thioesterase 1 (Homo sapiens), O75608; recombinant LYPLA1; inhibition, % at 5.9 µM; 320,000 tested, 0.16% active;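 active means inhibition above the mean of all tested compounds plus 3 SD, set per campaign, cut at about 14% in these data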;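 further: inhibitors block serine hydrolase probe labeling of LYPLA1 so polarization falls; 0% = enzyme with DMSO and 100% = wells lacking LYPLA1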
PME-1 primary = PME-1 inhibitors via competitive probe labeling, primary screen, biochemical, fluorescence polarization, FP-Rh probe, HTS | 320,000 tested, 0.53% active | inhibition, % at 5.9 µM | Protein phosphatase methylesterase 1 (Homo sapiens), Q9Y570 | recombinant PME-1;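 active means inhibition above the campaign mean of all compounds plus 3 SD, cut at about 26% in these data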;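 further: competitive labeling of PME-1 active site by serine hydrolase directed probe; 0% = PME-1 with DMSO and 100% = wells lacking PME-1 enzyme; inhibitors block probe labeling so polarization falls and inhibition rises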
Target sequence (Q9Y570 whole entry, looked up): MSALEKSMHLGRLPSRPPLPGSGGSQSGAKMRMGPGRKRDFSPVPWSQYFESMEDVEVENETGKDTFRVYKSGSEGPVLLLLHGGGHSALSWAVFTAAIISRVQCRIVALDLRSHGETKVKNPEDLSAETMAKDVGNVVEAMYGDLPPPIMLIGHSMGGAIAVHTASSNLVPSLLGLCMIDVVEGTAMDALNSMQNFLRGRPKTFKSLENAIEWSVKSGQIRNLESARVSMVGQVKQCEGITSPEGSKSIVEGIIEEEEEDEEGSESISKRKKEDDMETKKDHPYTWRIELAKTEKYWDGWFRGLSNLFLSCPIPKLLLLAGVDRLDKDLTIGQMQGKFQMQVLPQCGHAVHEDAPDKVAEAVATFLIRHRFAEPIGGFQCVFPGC
PAD4 confirm = human PAD4 inhibitors, confirmation, biochemical, fluorescence polarization; shares compounds with PAD4 FP inh; recombinant PAD4, RCA probe fluorescence polarization; inhibition, % at 6.36 µM; 1,200 tested, 28% active; AID 488796, 2010;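 active means mean inhibition across replicates above the hit cutoff set by the earlier primary screen, cut at about 15% in these data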;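 further: inhibitors block active-site labeling by the probe so polarization falls; 0% = PAD4 with probe and DMSO and 100% = probe without PAD4 enzyme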
Numbers without * were called inactive; . = not tested or not shown.

SMILES	Fam108B inh	LYPLA2 counter	RBBP9 inh	PAD4 FP inh	LYPLA1 counter	PME-1 primary	PAD4 confirm
Cc1cc(C)nc(/N=C(\N)Nc2cccc(OCc3ccccc3)c2)n1	-1	1	-2	2	-1	0	.
O=c1oc2ccc(NS(=O)(=O)c3cccc4cccnc34)cc2s1	5	2	.	36*	-4	8	23*
Cc1ccnc(NC(=O)c2cc3cc(F)ccc3s2)c1	-9	-6	.	17*	-4	-10	25*
Cc1cc(C(=O)NN=C2CCCC2)c2ccccc2n1	-4	1	.	-1	3	3	.
O=C(CCCNC(=O)c1ccc(Cl)cc1)Nc1ccc(Br)cc1	-5	-2	.	-2	0	6	.
CCCC(=O)NC(c1cccs1)c1cc([N+](=O)[O-])c2cccnc2c1O (configuration not stated)	4	3	-5	-4	-5	10	.
COc1ccc(N=C2NC(=O)/C(=C/c3ccc(O)c(OC)c3)S2)cc1	7	-3	-2	-3	-2	7	.
C=CCn1c(NC)cc(=O)n(C)c1=O	3	6	2	20*	-2	-3	6
O=C1CC(Nc2ccc(N3CCOCC3)cc2)C(=O)N1c1ccccc1F (configuration not stated)	1	15	-5	16*	5	-7	9
Cc1ccc2nc3sc(C(=O)Nc4ccc(N5CCOCC5)cc4)c(N)c3cc2c1	.	.	3	.	.	.	.
O=C(c1ccc(F)cc1)N1CCN(c2ccc([N+](=O)[O-])cc2-n2cccc2)CC1	1	0	-3	0	3	1	.
CCOC(=O)c1c(NC(=O)c2ccco2)n(C2CCCCC2)c2nc3ccccc3nc12	5	-4	-12	15*	0	-2	25*
CCNC(=O)c1ccc(CSc2ccc(Cl)cc2)cc1	-3	9	5	-1	0	3	.
O=C(NNC(=O)C1CC(=O)N(Cc2ccccc2)C1)c1ccc(Br)cc1 (configuration not stated)	1	1	.	-9	-2	2	.
O=C(OCn1ncc(Cl)c(Cl)c1=O)c1cccc(C(F)(F)F)c1	-11	-18	-12	32*	-8	-8	20*
CCOc1ccc(C(=O)NCC(=O)NNC(=O)CN(C)S(=O)(=O)c2ccc(Cl)cc2)cc1	0	7	.	-7	1	4	.
O=C1C(=O)N(CCS(=O)(=O)c2ccccc2)c2ccc(F)cc21	-1	9	.	-6	2	-2	.
CC(Oc1ccc(Br)cc1)C(=O)Nc1ccc(S(=O)(=O)N(C)C2CCN(C)CC2)cc1 (configuration not stated)	-1	-3	.	-2	0	-5	.
CCOC(=O)C1Nc2ccc(C(=O)O)cc2C2C=CCC12 (configuration not stated)	18	-7	.	-16	-14	-39	.
Cc1cc(O)ccc1N/C=C/c1onc(C)c1[N+](=O)[O-]	2	7	7	37*	0	2	3
COc1ccc2c(Cl)c(C(=O)N/N=C/c3ccc4c(c3)OCO4)sc2c1	-17	-5	3	3	-6	-3	.
CCOC(=O)C1(C)C=C(Nc2ccc(O)cc2)C(=O)N1c1ccc(O)cc1 (configuration not stated)	2	16	5	85*	5	13	6
O=C(COC(=O)c1cc(-c2cccc3ccccc23)nc2ccccc12)NC1CCS(=O)(=O)C1 (configuration not stated)	15	19	-6	65*	14	43*	24*
CC(C)C1Nc2ccc(C(=O)O)cc2C2C=CCC21 (configuration not stated)	8	1	3	2	-5	-8	.

High-throughput results: PubChem BioAssay, The Scripps Research Institute Molecular Screening Center
